ChEMBL document CHEMBL1140487, “Construction of polyamine-modified uridine and adenosine derivatives--evaluation of DNA binding capacity and cytotoxicity in vitro” (Bioorg Med Chem, 2007)

What was measured:
[1] = Toxicity in human SKBR3 cells after 48 hrs by MTT assay; assay type: cell-based; details: sk-br-3, 48 h
Method in brief: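 SK-BR-3 cells were grown in RPMI 1640 with 10% FCS, NEAA and penicillin/streptomycin, no insulin, at 37 °C, 5% CO2. Cells were seeded at 0.055×10^6/ml, and 24 h later compounds were added at 0.1–100 µM final (PBS for controls). MTT was added for 1 h, formazan dissolved in DMSO, A540 read; outer wells were excluded. Values are % of control ± SD.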

HCC1937 = test: Toxicity in human HCC1937 cells after 48 hrs by MTT assay; assay type: cell-based; details: hcc1937, 48 h
Method in brief: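 HCC1937 cells were grown in MEM α with 10% heat-inactivated FCS, NEAA, gentamycin, EGF 20 ng/ml and insulin, at 37 °C, 5% CO2. Plateau-phase cells were seeded at 0.055×10^6/ml and compounds added after 24 h at 0.1–100 µM final. Controls got PBS. MTT was added for 1 h, formazan dissolved in DMSO, A540 read. Values are % of control ± SD.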

Clupea [2] = test: Effect on thermal melting point of herring testes DNA at 10 uM
Method in brief: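 Herring testes DNA at 100 µM with 10 µM polyamine in 10 mM NaCl. Absorbance read at 260 nm while heating at 0.4 °C/min from 25–98 °C. The system equilibrated 15 min before the first reading, then readings were taken each degree (2 s averaging). Tm was taken from the peak of the first-derivative curve. pH was checked before and after polyamine addition.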

[3] = Toxicity in human L56BrC1 cells after 48 hrs by MTT assay; assay type: cell-based
Method in brief: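 L56Br-C1 cells were grown in RPMI 1640 with 10% heat-inactivated FCS, NEAA, insulin and penicillin/streptomycin, at 37 °C, 5% CO2. After seeding at 0.055×10^6 cells/ml and 24 h growth, compounds were added at 0.1, 1, 10 or 100 µM final; controls received PBS. After 1 h MTT, formazan was dissolved in DMSO and A540 read. Results are % of control ± SD.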

Clupea [4] = test: Effect on thermal melting point of herring testes DNA at 50 uM
Clupea [5] = test: Effect on thermal melting point of herring testes DNA at 100 uM
Clupea [6] = test: Effect on thermal melting point of herring testes DNA at 1 uM

Tm (Clupea [2]) [°C]	ΔTm (Clupea [2]) [°C]	Tm (Clupea [4]) [°C]	ΔTm (Clupea [4]) [°C]	Tm (Clupea [5]) [°C]	ΔTm (Clupea [5]) [°C]	Tm (Clupea [6]) [°C]	ΔTm (Clupea [6]) [°C]	SMILES	Activity [1]	Activity (HCC1937)	Activity [3]
66	1	–	–	–	–	–	–	NCCCN(CCCN)CC(=O)NCC#Cc1nc(N)c2ncn([C@@H]3O[C@H](CO)[C@@H](O)[C@H]3O)c2n1	Non-toxic	Non-toxic	Non-toxic
58	-7	52	-13	51	-14	–	–	C#CCNC(=O)CN(CCCN)CCCN	Non-toxic	Non-toxic	Non-toxic
66.5	1.5	–	–	–	–	–	–	NCCCN(CCCN)CC(=O)NCC#Cc1cn([C@@H]2O[C@H](CO)[C@@H](O)[C@H]2O)c(=O)[nH]c1=O	Non-toxic	Non-toxic	Non-toxic
61	-4	–	–	50	-15	62	-3	NCCCN(CCCN)CC(=O)O	Non-toxic	Non-toxic	Non-toxic

SMILES	Tm (Clupea [2]) [°C]	ΔTm (Clupea [2]) [°C]	Tm (Clupea [4]) [°C]	ΔTm (Clupea [4]) [°C]	Tm (Clupea [5]) [°C]	ΔTm (Clupea [5]) [°C]	Tm (Clupea [6]) [°C]	ΔTm (Clupea [6]) [°C]	Activity [1]	Activity (HCC1937)	Activity [3]
NCCCNCCCN [NORSPERMIDINE]	77	12	–	–	–	–	–	–	Non-toxic	Non-toxic	Non-toxic
